Test results reported in ChEMBL document CHEMBL1287725, “N-(8-(3-ethynylphenoxy)octyl-1-deoxynojirimycin suppresses growth and migration of human lung cancer cells” (Bioorg Med Chem Lett, 2010).
The source made the active and inactive calls. No cut-off for these calls is given here.

Columns and labels:
A549 [1] = assay: Antiproliferative activity against human A549 cells after 72 hrs by MTT assay; format: functional, cell-based; settings: A549, 72 h
In short: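 A549 cells (2.5 x 10^3/well) in F12K with 10% FBS, seeded overnight, then exposed to a range of doses for 72 h. MTT was added to a final 0.5 mg/ml for 3 h. Formazan was dissolved in DMSO and absorbance read. Triplicates, three experiments; IC50 given as mean of three experiments.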

A549 [2] = assay: Effect on surface oligosaccharide expression in human A549 cells assessed as inhibition of binding of L-PHA-[…] to cell surface at 50 uM after 24 hrs by flow cytometry; format: functional, cell-based
A549 [3] = assay: Inhibition of human A549 cell migration at 100 uM after 24 hrs by wound-healing assay; format: functional, cell-based
In short: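 Confluent A549 monolayers (3 x 10^4 cells seeded overnight, F12K/10% FBS) were scratched with a 200 µl pipette tip and washed. They were incubated at 37 °C in 10% FBS F12K with or without compound, and migration into the wound was photographed at 0 and 24 h.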

A549 [4] = assay: Cell cycle arrest in human A549 cells assessed as accumulation at G2/M phase at 100 uM after 24 hrs using propidium iodide staining by flow cytometry relative to control; format: functional
In short: (§1)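 A549 cells were seeded overnight in F12K/10% FBS, then treated 24 h. They were harvested with trypsin-EDTA, fixed in 70% ethanol at −20 °C for at least 2 h, and treated with RNase A 200 µg/ml at 25 °C for 30 min. Staining was with propidium iodide 50 µg/ml for 30 min at 4 °C. 10,000 nuclei per sample were scored by flow cytometry for G1, S and G2/M percentages. Triplicate, repeated three times.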

A549 [5] = assay: Cell cycle arrest in human A549 cells assessed as accumulation at S phase at 50 uM after 24 hrs using propidium iodide staining by flow cytometry relative to control; format: functional; in short: as §1
A549 [6] = assay: Inhibition of human A549 cell migration assessed as prevention of actin stress fibre formation at 100 uM after 24 hrs by TRITC-phalloidin staining; format: functional, cell-based
In short: (§2)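 A549 cells on glass coverslips were seeded overnight, then exposed 24 h. They were fixed with 4% paraformaldehyde, permeabilised with 0.1% Triton X-100, blocked with 1% BSA, and stained 60 min with TRITC-phalloidin for F-actin. Stress fibres were examined by confocal microscopy (100x oil). Repeated three times.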

A549 [7] = assay: Inhibition of human A549 cell migration assessed as disruption of actin assembly at 100 uM after 24 hrs by TRITC-phalloidin staining; format: functional, cell-based; in short: as §2
A549 [8] = assay: Induction of apoptosis in human A549 cells assessed as increased mitochondrial membrane depolarization at 100 uM after 48 hrs using JC-1 dye by flow cytometry; format: functional, cell-based
In short: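 After 48 h exposure, A549 cells were harvested and stained with JC-1. The red-to-green fluorescence shift (green/red ratio) was measured by flow cytometry as mitochondrial depolarisation. Mean ± SD, n=3.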

A549 [9] = assay: Induction of apoptosis in human A549 cells at 100 uM after 24 to 72 hrs using annexin V and propidium iodide staining by flow cytometry; format: functional, cell-based
In short: (§3)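 A549 cells were seeded and, the next day, treated in complete medium at 0, 50 or 100 µM for 24, 48 and 72 h. Cells were collected and washed twice with DPBS, then stained with an annexin V-FITC/propidium iodide kit. Annexin V-positive cells were quantified by flow cytometry. Triplicate, repeated three times.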

A549 [10] = assay: Cell cycle arrest in human A549 cells assessed as accumulation at G1 phase at 100 uM after 24 hrs using propidium iodide staining by flow cytometry relative to control; format: functional; in short: as §1
A549 [11] = assay: Cell cycle arrest in human A549 cells assessed as accumulation at G1 phase at 50 uM after 24 hrs using propidium iodide staining by flow cytometry relative to control; format: functional; in short: as §1
A549 [12] = assay: Induction of apoptosis in human A549 cells at 50 uM after 24 to 72 hrs using annexin V and propidium iodide staining by flow cytometry; format: functional, cell-based; in short: as §3
A549 [13] = assay: Cell cycle arrest in human A549 cells assessed as accumulation at G2/M phase at 50 uM after 24 hrs using propidium iodide staining by flow cytometry relative to control; format: functional; in short: as §1
A549 [14] = assay: Cell cycle arrest in human A549 cells assessed as accumulation at S phase at 100 uM after 24 hrs using propidium iodide staining by flow cytometry relative to control; format: functional; in short: as §1

Compound | IC50 (A549 [1]) | inhibition (A549 [2]) | inhibition (A549 [3]) | Activity (A549 [4]) | Activity (A549 [5]) | inhibition (A549 [6]) | inhibition (A549 [7]) | Activity (A549 [8]) | Activity (A549 [9]) | Activity (A549 [10]) | Activity (A549 [11]) | Activity (A549 [12]) | Activity (A549 [13]) | Activity (A549 [14])
OC[C@H]1NC[C@H](O)[C@@H](O)[C@@H]1O [DUVOGLUSTAT] | > 1000 µM | Active | inactive | – | – | – | – | – | – | – | – | – | – | –
C#Cc1cccc(OCCCCCCCCN2C[C@H](O)[C@@H](O)[C@H](O)[C@H]2CO)c1 | 51.2 µM | Active | Active | 5.44% | 13.93% | Active | Active | Active | Active | 89.1% | 77.69% | Active | 9.97% | 4.85%
C#Cc1cccc(OC)c1 | > 1000 µM | – | inactive | – | – | – | – | – | – | – | – | – | – | –
